Converted amounts (≈) assume the structure as drawn.
Key:
Salmonella typhimurium [1] = experiment: Genotoxicity in recombinant Salmonella typhimurium TA104 expressing Vibrio fisheri luxabcd genes under transcriptional control of recN2-4 promoter assessed as concentration required to cause DNA damage measured every 5 mins for 4 hrs by vitotox assay in presence of S9 fraction; type: toxicity, organism-based; details: salmonella enterica subsp. enterica serovar typhimurium, s9, 4 h
Outline: (§1)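 VITOTOX genox strain TA104 recN2-4 (recN promoter driving lux). Grown 16 h at 36 °C in poor LB, diluted 125-fold and shaken 1 h, then diluted 10-fold; rat aroclor S9 added for +S9 runs. Incubated at 30 °C with light read every 5 min for 4 h. Signal/noise = exposed over unexposed light. Highest concentration tested 10 µM.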

[2] = Toxicity in recombinant Salmonella typhimurium TA104 expressing luxabcd genes under transcriptional control of constitutive pr1 promoter assessed as concentration required to reduce cell viability measured every 5 mins for 4 hrs by vitotox assay in presence of S9 fraction; type: organism-based; details: salmonella enterica subsp. enterica serovar typhimurium; read-out: Activity
Outline: (§2)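 Cytox strain TA104 pr1 (constitutive promoter driving lux), run alongside the genox strain. Grown in poor LB at 36 °C for 16 h, diluted 125-fold and shaken 1 h, then diluted 10-fold, with or without aroclor-rat S9. Luminescence read at 30 °C every 5 min over 4 h; a drop in light signal indicates reduced viability. Top concentration 10 µM.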

Salmonella typhimurium [3] = experiment: Toxicity in recombinant Salmonella typhimurium TA104 expressing luxabcd genes under transcriptional control of constitutive pr1 promoter assessed as concentration required to reduce cell viability measured every 5 mins for 4 hrs by vitotox assay in absence of S9 fraction; type: organism-based; details: salmonella enterica subsp. enterica serovar typhimurium; outline: as §2
Salmonella typhimurium [4] = experiment: Genotoxicity in recombinant Salmonella typhimurium TA104 expressing Vibrio fisheri luxabcd genes under transcriptional control of recN2-4 promoter assessed as concentration required to cause DNA damage measured every 5 mins for 4 hrs by vitotox assay in absence of S9 fraction; type: toxicity, organism-based; details: salmonella enterica subsp. enterica serovar typhimurium; outline: as §1
[5] = Cytotoxicity against human HepG2/C3A cells assessed as cell viability at 180 uM after 24 hrs by neutral red uptake assay relative to control; type: cell-based; details: read-out: Activity
Outline: (§3)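 C3A cells grown in DMEM + 10% FCS, 40 000 cells/well, recovered overnight at 37 °C, 5% CO2. Exposed 24 h to serial dilutions in DMEM + 10% FCS from 18 mM DMSO stocks, DMSO limited to 1%. Neutral red added for 3 h, cells washed, dye extracted with ethanol/acetic acid (50%/1%), OD read at 540 nm with 620 nm reference. Viability expressed as % of untreated cells.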

[6] = Cytotoxicity against human HepG2/C3A cells assessed as cell viability at 120 uM after 24 hrs by neutral red uptake assay relative to control; type: cell-based; details: read-out: Activity; outline: as §3
[7] = Cytotoxicity against human HepG2/C3A cells assessed as cell viability at 60 uM after 24 hrs by neutral red uptake assay relative to control; type: cell-based; details: read-out: Activity; outline: as §3
[8] = system: Mycobacterium tuberculosis; experiment: Antimycobacterial activity against Mycobacterium tuberculosis H37Rv infected in mouse J774.A1 cells at 1 MOI assessed as intracellular bacterial growth inhibition at 0.1 uM after 1 hr by luciferase reporter gene assay relative to control; type: functional; details: J774.A1, 1 h, read-out: GI
[9] = system: Mycobacterium tuberculosis; experiment: Antimycobacterial activity against Mycobacterium tuberculosis H37Rv infected in mouse J774.A1 cells at 1 MOI assessed as intracellular bacterial growth inhibition at 1 uM after 1 hr by luciferase reporter gene assay relative to control; type: functional; details: J774.A1, 1 h, read-out: GI
[10] = system: Mycobacterium tuberculosis; experiment: Antimycobacterial activity against Mycobacterium tuberculosis H37Rv infected in mouse J774.A1 cells at 1 MOI assessed as intracellular bacterial growth inhibition at 10 uM after 1 hr by luciferase reporter gene assay relative to control; type: functional; details: J774.A1, 1 h, read-out: GI
[11] = Selectivity index, ratio of NI50 for human HepG2/C3A cells to MIC50 for Mycobacterium tuberculosis H37Rv ATCC 27294; type: functional
[12] = Potency index, ratio of MIC50 for Mycobacterium avium subsp. paratuberculosis ATCC 19698 to MIC50 for Mycobacterium bovis AN5; type: functional
[13] = Potency index, ratio of MIC50 for Mycobacterium avium subsp. avium ATCC 15769 to MIC50 for Mycobacterium bovis AN5; type: functional
Mycobacterium ulcerans = experiment: Antimycobacterial activity against Mycobacterium ulcerans 1615 assessed as growth inhibition after 6 days by luciferase reporter gene assay; type: functional; details: Mycobacterium ulcerans, 1615, 144 h
Outline: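 M. ulcerans 1615 carrying pSMT1 luciferase reporter plasmid, stock grown as surface pellicle on Sauton medium, cultured at 32 °C. Serial compound dilutions in 7H9 + 10% FCS from 10 mM DMSO stocks, tested in triplicate. Filtered bacteria added at 50 000 RLU/mL. After 6 days, wells collected and washed with PBS, 1% n-decanal in ethanol added, light read over 10 s. MIC50 = concentration giving 50% inhibition versus untreated.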

[14] = system: Mycobacterium avium subsp. paratuberculosis; experiment: Antimycobacterial activity against Mycobacterium avium subsp. paratuberculosis ATCC 19698 assessed as growth inhibition after 6 days by luciferase reporter gene assay; type: functional; details: ATCC 19698, 144 h
Outline: (§4)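 Mycobacteria carrying the pSMT1 luciferase reporter plasmid. Compounds came from 10 mM DMSO stocks and were serially diluted in 7H9 + 10% FCS. Thawed bacteria were filtered, recovered 1 h at 37 °C, then added at 50 000 RLU/mL. After 6 days of culture, light was read for 10 s after adding 1% n-decanal. Triplicates were run, and MIC50 was the concentration giving 50% growth inhibition.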

[15] = Antimycobacterial activity against Mycobacterium avium subsp. avium ATCC 15769 assessed as growth inhibition after 6 days by luciferase reporter gene assay; type: functional; details: ATCC 15769, 144 h; outline: as §4
[16] = system: Mycobacterium tuberculosis; experiment: Antimycobacterial activity against Mycobacterium tuberculosis H37Rv ATCC 27294 assessed as growth inhibition after 6 days by luciferase reporter gene assay; type: functional; details: H37Rv ATCC 27294, 144 h; outline: as §4
[17] = system: Mycobacterium tuberculosis; experiment: Antimycobacterial activity against Mycobacterium tuberculosis H37Rv ATCC 27294 assessed as growth inhibition at 0.1 uM after 6 days by luciferase reporter gene assay relative to control; type: functional; details: H37Rv ATCC 27294, 144 h, read-out: GI
Outline: (§5)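 Luminescent M. tb H37Rv (hsp60-driven luciferase) in 7H9 + 10% FCS was seeded at 50 000 RLU/mL. Compounds were tested at 10, 1 and 0.1 µM from 10 mM DMSO stocks. After 6 days, luminescence was read with 1% n-decanal. Growth inhibition (%) was expressed against untreated culture, with triplicates.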

[18] = system: Mycobacterium tuberculosis; experiment: Antimycobacterial activity against Mycobacterium tuberculosis H37Rv ATCC 27294 assessed as growth inhibition at 1 uM after 6 days by luciferase reporter gene assay relative to control; type: functional; details: H37Rv ATCC 27294, 144 h, read-out: GI; outline: as §5
[19] = system: Mycobacterium tuberculosis; experiment: Antimycobacterial activity against Mycobacterium tuberculosis H37Rv ATCC 27294 assessed as growth inhibition at 10 uM after 6 days by luciferase reporter gene assay relative to control; type: functional; details: H37Rv ATCC 27294, 144 h, read-out: GI; outline: as §5
[20] = Genotoxicity in human HepG2/C3A cells assessed as DNA fragmentation at 0.75 mM after 24 hrs by alkaline comet assay (reference value: 6.65%); type: toxicity, cell-based; details: 750 µM
[21] = Genotoxicity in human HepG2/C3A cells assessed as DNA fragmentation at 0.5 mM after 24 hrs by alkaline comet assay (reference value: 6.65%); type: toxicity, cell-based; details: 500 µM

| Compound | Activity (Salmonella typhimurium [1]) [µM] | MCC at 4 h [2] [µM] | Activity (Salmonella typhimurium [3]) [µM] | Activity (Salmonella typhimurium [4]) [µM] | viability at 24 h, 180 µM [5] [%] | viability at 24 h, 120 µM [6] [%] | viability at 24 h, 60 µM [7] [%] | intracellular bacterial growth inhibition at 0.1 µM [8] [%] | percent inhibition of intracellular bacterial growth at 1 µM [9] [%] | intracellular bacterial growth inhibition at 10 µM [10] [%] | Selectivity Index [11] | Ratio [12] | Ratio [13] | MIC50 (Mycobacterium ulcerans) [µM] | MIC50 [14] [µM] | MIC50 [15] [µM] | MIC50 [16] [µM] | inhibition of growth at 0.1 µM [17] [%] | inhibition of growth at 1 µM [18] [%] | inhibition of growth at 10 µM [19] [%] | also measured |
| --- | --- | --- | --- | --- | --- | --- | --- | --- | --- | --- | --- | --- | --- | --- | --- | --- | --- | --- | --- | --- | --- |
| O=Cc1ccc(OCCCCCCCCOc2ccc(C=O)cc2)cc1 | > 10 | > 10 | > 10 | > 10 | 69 | 95.3 | 97.9 | 0.6 | 42.9 | 58.7 | >211.8 | 5 | 5 | > 10 | 5.83 (≈ 2.07 µg/mL) | 5.36 (≈ 1.9 µg/mL) | 0.85 (≈ 0.301 µg/mL) | 13 | 64 | 99 |  |
| O=Cc1ccc(OCCCCCCCOc2ccc(C=O)cc2)cc1 | > 10 | > 10 | > 10 | > 10 | 53.4 | 78.9 | 100 | -1.2 | 43.3 | 55 | >211.8 | 5 | 5 | > 10 | 5.05 (≈ 1.72 µg/mL) | 5.12 (≈ 1.74 µg/mL) | 0.85 (≈ 0.289 µg/mL) | 13 | 62 | 99 |  |
| O=Cc1ccc(OCCCCCCOc2ccc(C=O)cc2)cc1 | > 10 | > 10 | > 10 | > 10 | 59.3 | 85.9 | 93.4 | 3.2 | 46.6 | 52.6 | >216.9 | 5 | 5 | > 10 | 6.56 (≈ 2.14 µg/mL) | 6.18 (≈ 2.02 µg/mL) | 0.83 (≈ 0.271 µg/mL) | 15 | 65 | 99 |  |
| O=Cc1ccc(OCCCCCCCCCOc2ccc(C=O)cc2)cc1 | > 10 | > 10 | > 10 | > 10 | 75.7 | 93 | 100 | -0.5 | 45.7 | 62.1 | >189.5 | 5 | 5 | > 10 | 5.95 (≈ 2.19 µg/mL) | 5.32 (≈ 1.96 µg/mL) | 0.95 (≈ 0.35 µg/mL) | 11 | 59 | 98 |  |
| O=Cc1ccc(OCCCCCCCCCCCOc2ccc(C=O)cc2)cc1 | > 10 | > 10 | > 10 | > 10 | 75.4 | 94.1 | 93.3 | 5.2 | 48.2 | 69.4 | >281.3 | 5 | 5 | 9.82 (≈ 3.89 µg/mL) | 4.23 (≈ 1.68 µg/mL) | 4.96 (≈ 1.97 µg/mL) | 0.64 (≈ 0.254 µg/mL) | 25 | 73 | 100 |  |
| CCOS(C)(=O)=O [METHANESULFONIC ACID ETHYL ESTER] |  |  |  |  |  |  |  |  |  |  |  |  |  |  |  |  |  |  |  |  | Activity [20]: 65.15%; Activity [21]: 63.44% |
| O=Cc1ccc(OCCCCCCCCCCOc2ccc(C=O)cc2)cc1 | > 10 | > 10 | > 10 | > 10 | 72.8 | 96.6 | 97.7 | 11.1 | 39.6 | 60.9 | >233.8 | 5 | 5 | > 10 | 5.45 (≈ 2.08 µg/mL) | 5.61 (≈ 2.15 µg/mL) | 0.77 (≈ 0.295 µg/mL) | 20 | 71 | 100 |  |
| O=Cc1ccc(OCCOc2ccc(C=O)cc2)cc1 | > 10 | > 10 | > 10 | > 10 | 70.5 | 85 | 93.6 | 0.3 | 32.6 | 39.2 | >80.7 |  |  | > 10 | > 10 | > 10 | 2.23 (≈ 0.603 µg/mL) | < 10 | 41 | 90 |  |

From ChEMBL document CHEMBL2380272, “Biological evaluation of bisbenzaldehydes against four Mycobacterium species” (Eur J Med Chem, 2013)
